Measured values taken from publication PMC8063330 (Oncology Letters, 2021).

What was measured:
[1] = tested on: c-myc in MKN-45 cells; assay: c-myc level by western blotting in MKN-45; type: cell-based; conditions: 24 h
Procedure, shortened: (§1)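 Cells grown in RPMI-1640 with 10% FBS and exposed to test compound. Lysates run on SDS-PAGE and immunoblotted for c-Myc with tubulin as loading reference. HRP secondaries, ECL detection.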

[2] = tested on: c-myc in SNU-638 cells; assay: c-myc level by western blotting in SNU-638; type: cell-based; conditions: 24 h
Procedure, shortened: as §1

`CCNC(=O)C[C@@H]1N=C(c2ccc(Cl)cc2)c2cc(OC)ccc2-n2c(C)nnc21` [I-BET-762] was tested, and the c-myc level [1] was “did not downregulate the c-myc level” and the c-myc level [2] was “downregulated the c-myc level”.
